Source: PubChem BioAssay (several laboratories)
This excerpt belongs to a sample that is enriched for hits.
ROMK mod: modulates human ROMK potassium channel activity | P48048 | Tet-inducible ROMK, thallium flux fluorescence; actives lie on both sides | B-score at 10 µM | hit rate 2% among 130,000;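 active = signal ratio slope over the read window, or its plate-corrected B-score, at least 3 SD from the plate mean, either direction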;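 also: B-score of the F/F0 ratio slope over 7 to 12 s after thallium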
Target sequence (P48048 whole entry, looked up): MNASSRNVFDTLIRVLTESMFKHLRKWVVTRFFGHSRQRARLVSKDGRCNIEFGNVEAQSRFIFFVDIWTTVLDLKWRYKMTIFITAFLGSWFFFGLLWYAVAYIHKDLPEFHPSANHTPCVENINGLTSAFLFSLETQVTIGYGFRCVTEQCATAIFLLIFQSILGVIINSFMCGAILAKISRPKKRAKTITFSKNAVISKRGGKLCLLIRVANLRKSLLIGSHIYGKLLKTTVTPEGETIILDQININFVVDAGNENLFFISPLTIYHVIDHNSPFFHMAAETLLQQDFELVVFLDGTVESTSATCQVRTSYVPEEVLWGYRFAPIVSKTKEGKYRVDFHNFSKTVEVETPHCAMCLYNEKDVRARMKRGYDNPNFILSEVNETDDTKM
Calb biofilm kill: mixtures killing C. albicans biofilm; C. albicans biofilm persisters + clotrimazole, fluorescence viability; primary screen in compound mixtures of four per well; inhibition, % at 7.6 µM; hit rate 0.02% among 120,000;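 active = inhibition above 30.3% in the primary screen of four-compound pools, then above 30% when the compound was retested; inconclusive = passed the primary limit but could not be retested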;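 also: compounds exposed to preformed 24 h biofilms for 48 h; 0% = untreated biofilm control and 100% = clotrimazole plus chlorhexidine kill blank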
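Test system: C. albicans CAF4-2 wild-type biofilms; buffer or medium: RPMI/MOPS medium, pH 7.0; schedule: 24 h biofilm formation, then 48 h compound exposure, 37 °C; detection: Alamar Blue fluorescence; measure: percent inhibition of biofilm viability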
ROMK retest: human ROMK channel modulation, retest confirmation | shares compounds with ROMK mod | ROMK thallium flux, fluorescence ratio; hits give low values | normalized thallium flux (F/F0 slope) at 10 µM | hit rate 54% among 3,000 | AID 1917;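 active = Flux at 10 µM at least 3 SD below or above vehicle control mean in one or both replicates; inconclusive = no clear call, values can overlap the other calls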
* = called active by the depositor.

What do the screens show for `Cc1ccccc1C(=O)NNC(=S)NC(=O)COc1ccccc1`?
ROMK mod: 1.8

How did N=c1c2c(-c3ccccc3)c(-c3ccccc3)n(Cc3ccco3)c2ncn1CCCN1CCOCC1 do in these assays?
ROMK mod: -2.8*; Calb biofilm kill: 9; ROMK retest: 0.049*

Results for Cc1cc(C(=O)OCC(=O)N2c3ccccc3CC2C)c(C)o1 (stereo unspecified) ?
ROMK mod: -1.4; ROMK retest: inconclusive

How did COc1cc2[nH]c(=O)n(CCCCCC(=O)N3CCN(c4ccccc4)CC3)c(=O)c2cc1OC do in these assays?
ROMK mod: 0.024

Results for COc1cc(C(=O)NNC(=S)NC(=O)c2ccc(Cl)cc2)cc(OC)c1OC ?
ROMK mod: 0.42; Calb biofilm kill: 11

How did CCc1ccccc1Nc1nc(N)nc(COC(=O)c2cccn2C)n1 do in these assays?
ROMK mod: 0.0079

How did CNC(=O)c1ccsc1NC(=O)c1ccccc1 do in these assays?
Calb biofilm kill: 7

Results for Cc1nc2c(C(=O)NCc3ccco3)cnn2c(C)c1Cc1ccc(F)cc1Cl ?
ROMK retest: 0.072

What do the screens show for `C=CCn1cc(C(=O)N2CCc3ccccc3C2)c(=O)c2cc(S(=O)(=O)N(CC)CC)ccc21`?
ROMK mod: -0.95; Calb biofilm kill: 13

What do the screens show for `Cc1ccccc1OCC(=O)N/N=C1\SCC(=O)N1Cc1ccccc1`?
Calb biofilm kill: 23

How did CCCCN1C(=O)/C(=C/C=C2\N(C)c3ccccc3C2(C)C)SC1=S do in these assays?
ROMK mod: -4.4*; ROMK retest: 0.039*

How did CCOC(=O)/C(C#N)=C\c1ccc(O)c(OC)c1 do in these assays?
ROMK mod: -0.037; Calb biofilm kill: 20

How did COc1ccc(C(=O)NCCCCCC(=O)O)cc1OC do in these assays?
ROMK mod: 0.41

Results for Cc1cccc(-c2nc(CN3CCCC(C(=O)NC4CCCCC4)C3)c(C)o2)c1 (stereo unspecified) ?
ROMK mod: -2.5*; ROMK retest: 0.066*

Results for COc1ccc(Cn2nnnc2C(c2cc3ccc(OC)cc3[nH]c2=O)N2CCC(C)CC2)cc1 (stereo unspecified) ?
ROMK mod: 1.1

Results for CCN(CC)c1ccc(/C=N/NC(=O)c2ccccn2)cc1 ?
Calb biofilm kill: 26

Results for Cc1ccc(-c2nc3c(c(=O)[nH]c(=O)n3CC(C)C)n2CC(C)C)cc1[N+](=O)[O-] ?
ROMK mod: -3.6*; Calb biofilm kill: 3; ROMK retest: 0.056*

What do the screens show for `COc1ccc(N(CC(=O)Nc2ccccc2C(N)=O)S(=O)(=O)c2ccc(C)c([N+](=O)[O-])c2)cc1`?
ROMK mod: 0.31; Calb biofilm kill: 9; ROMK retest: 0.067*

What do the screens show for `CCOC(=O)C1=C(C)NC(=O)NC1c1ccc(OCC(=O)OC)c(OC)c1` (stereo unspecified)?
ROMK mod: 0.18

How did COc1ccc2c(c1)Cc1sc(NC(=O)c3ccccc3)nc1-2 do in these assays?
ROMK mod: 0.095

Results for CCNC(=O)COc1ccc(OCc2ccccc2)cc1 ?
ROMK mod: -1.5; Calb biofilm kill: -7

How did O=C(O)c1ccccc1-c1nc2cc(Cl)ccc2c(=O)n1O do in these assays?
ROMK mod: -3.2*; Calb biofilm kill: -1; ROMK retest: 0.068*

What do the screens show for `COc1ccc(C(=O)c2ccc(OC)cc2OC)cc1`?
ROMK mod: -0.27; Calb biofilm kill: 25

How did Cc1nn(-c2ccccc2)c(N2CCCC2)c1/C=C1\N=C(c2ccccc2)OC1=O do in these assays?
ROMK mod: -0.35; Calb biofilm kill: 8

What do the screens show for `O=C(Nc1cccc(-c2nnc(-c3ccccc3)o2)c1)c1ccc(Br)o1`?
ROMK mod: -1.2; ROMK retest: 0.065*

How did O=C(/C=C/c1ccc(Br)cc1)c1ccc(NC(=O)c2ccco2)cc1 do in these assays?
Calb biofilm kill: 19

What do the screens show for `O=C(Nc1ncn[nH]1)c1cc(S(=O)(=O)Nc2cccc(C(F)(F)F)c2)ccc1Cl`?
ROMK mod: -0.8; Calb biofilm kill: 17

Results for CCOC(=O)N1CCN(C(=O)CSc2nc(CC)nc3c2c(=O)n(C)c(=O)n3C)CC1 ?
Calb biofilm kill: 14

What do the screens show for `COc1cc(/C=C2\NC(=S)N(C)C2=O)ccc1O`?
ROMK mod: -1.2; Calb biofilm kill: 2

Results for COc1ccc(/C=C/C(=O)Nc2ccccc2C)cc1S(=O)(=O)N1CCOCC1 ?
Calb biofilm kill: 9

Results for CCN(CC)CCCNC(=S)N(Cc1ccco1)Cc1cc2cc3c(cc2[nH]c1=O)OCCO3 ?
Calb biofilm kill: 15

What do the screens show for `COc1ccc(NC(=S)N(CCO)Cc2ccccc2)cc1`?
ROMK mod: 0.13; Calb biofilm kill: 9

Results for O=C(Nc1ccc2oc(-c3ccncc3)nc2c1)c1cccs1 ?
ROMK retest: 0.08

What do the screens show for `COc1ccc(-n2cc(CN(C)CCO)c(-c3cccc(F)c3)n2)cc1`?
Calb biofilm kill: 15

What do the screens show for `Fc1ccc2[nH]c3c(N4CCN(c5ccccc5)CC4)ncnc3c2c1`?
ROMK mod: -0.48; ROMK retest: 0.076
